Bioassay records (PubChem)
Hits are enriched below; roughly 1.6% of the tested compounds scored in any of these assays.
Rin1-Abl PPI inh – inhibitors of Rin1-Abl protein binding, primary screen, biochemical, TR-FRET | inhibition, % at 7.35 µM | AID 588664, 2011 | Tyrosine-protein kinase ABL1 (Homo sapiens) + Ras and Rab interactor 1 (Homo sapiens), … | actives 0.4% (n = 360,000); in the data active means inhibition above about 5%, passing the limit was not always enough
Target sequence (P00519 whole entry, looked up): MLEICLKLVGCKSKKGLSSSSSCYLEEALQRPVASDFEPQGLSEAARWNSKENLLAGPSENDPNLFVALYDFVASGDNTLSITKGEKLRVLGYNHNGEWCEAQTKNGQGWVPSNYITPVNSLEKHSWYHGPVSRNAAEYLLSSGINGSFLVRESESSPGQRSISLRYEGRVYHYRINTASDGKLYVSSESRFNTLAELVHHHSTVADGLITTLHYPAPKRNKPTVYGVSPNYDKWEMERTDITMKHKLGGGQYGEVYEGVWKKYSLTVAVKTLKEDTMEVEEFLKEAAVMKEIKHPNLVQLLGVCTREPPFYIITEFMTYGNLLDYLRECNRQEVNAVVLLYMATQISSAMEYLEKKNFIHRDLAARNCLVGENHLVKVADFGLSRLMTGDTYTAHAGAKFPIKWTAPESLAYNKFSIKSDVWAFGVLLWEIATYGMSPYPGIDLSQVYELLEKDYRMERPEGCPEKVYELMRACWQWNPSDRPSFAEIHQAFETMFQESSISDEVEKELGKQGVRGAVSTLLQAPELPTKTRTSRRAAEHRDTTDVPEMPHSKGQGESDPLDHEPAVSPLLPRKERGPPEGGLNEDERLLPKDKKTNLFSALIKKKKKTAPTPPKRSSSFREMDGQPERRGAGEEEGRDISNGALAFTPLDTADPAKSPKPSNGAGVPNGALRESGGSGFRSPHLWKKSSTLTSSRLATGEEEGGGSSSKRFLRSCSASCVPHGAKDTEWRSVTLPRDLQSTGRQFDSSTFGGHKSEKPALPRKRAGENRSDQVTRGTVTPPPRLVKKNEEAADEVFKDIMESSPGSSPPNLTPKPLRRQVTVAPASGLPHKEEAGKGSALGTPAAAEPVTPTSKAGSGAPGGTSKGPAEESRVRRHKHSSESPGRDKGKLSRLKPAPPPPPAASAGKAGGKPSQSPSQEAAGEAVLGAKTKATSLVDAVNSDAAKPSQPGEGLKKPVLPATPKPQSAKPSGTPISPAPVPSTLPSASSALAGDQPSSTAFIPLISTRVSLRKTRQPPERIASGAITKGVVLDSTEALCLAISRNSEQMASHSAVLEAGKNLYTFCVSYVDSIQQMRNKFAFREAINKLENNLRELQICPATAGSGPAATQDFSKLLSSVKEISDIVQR
Target sequence (Q13671 whole entry, looked up): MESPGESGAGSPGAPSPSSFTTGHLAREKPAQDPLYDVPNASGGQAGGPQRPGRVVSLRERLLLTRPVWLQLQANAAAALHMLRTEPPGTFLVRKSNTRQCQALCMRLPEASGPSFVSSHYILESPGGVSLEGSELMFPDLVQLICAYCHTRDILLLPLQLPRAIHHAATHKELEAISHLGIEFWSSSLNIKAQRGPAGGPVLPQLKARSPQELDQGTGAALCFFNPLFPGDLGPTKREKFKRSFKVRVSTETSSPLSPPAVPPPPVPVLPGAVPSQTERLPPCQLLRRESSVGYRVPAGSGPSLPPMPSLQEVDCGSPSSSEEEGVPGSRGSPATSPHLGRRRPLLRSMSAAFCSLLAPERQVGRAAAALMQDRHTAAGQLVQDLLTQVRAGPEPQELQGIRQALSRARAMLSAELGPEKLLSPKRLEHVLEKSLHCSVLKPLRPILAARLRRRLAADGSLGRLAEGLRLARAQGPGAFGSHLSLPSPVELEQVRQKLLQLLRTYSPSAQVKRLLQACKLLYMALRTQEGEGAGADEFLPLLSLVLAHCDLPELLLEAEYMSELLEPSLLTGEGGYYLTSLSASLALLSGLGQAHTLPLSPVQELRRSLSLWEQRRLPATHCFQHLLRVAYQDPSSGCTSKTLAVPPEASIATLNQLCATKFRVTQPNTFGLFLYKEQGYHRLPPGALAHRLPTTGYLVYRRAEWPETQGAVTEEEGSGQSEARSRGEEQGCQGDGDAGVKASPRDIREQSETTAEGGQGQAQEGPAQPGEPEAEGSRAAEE
TbMetRS inhib – T. brucei MetRS inhibitors, primary screen, biochemical, luminescence; actives 0.4% (n = 360,000); AID 624268, 2012; purified T. brucei MetRS, ATP depletion, Kinase-Glo luminescence; methionyl-tRNA synthetase (Trypanosoma brucei brucei); inhibition, % at 11.9 µM;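 active means inhibition above a per-plate cutoff of the control wells' mean inhibition plus 3 SD, cut at about 5.5% in these data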;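 further: 0% = DMSO wells median and 100% = median of wells with control inhibitor compound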
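Measured by: Kinase-Glo luciferase luminescence reporting remaining unconsumed ATP. Material: purified T. brucei MetRS enzyme. Doses: 11.9 µM compound single dose, 0.9% DMSO. Medium: HEPES buffer containing pyrophosphatase, BSA, spermine, DTT. Times: 15 min preincubation, 2 h reaction, all 25 °C. Reagent: methionine, ATP and bulk E. coli tRNA.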
MT1-MMP act inh – blockers of MT1-MMP proenzyme processing, primary screen, HT1080 RFP-PRO-GFP cells, GFP/RFP fluorescence; GFP/RFP ratio fluorescence, overnight; percent of plate control window, DMSO zero; GFP/RFP ratio change, % at 20 µM; actives 0.061% (n = 360,000);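 active means GFP/RFP ratio change of at least 30% with cell ATP level not reduced by more than half and red fluorescence within 50% of control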
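Assay system: HT1080 RFP-PRO-GFP cells | Dosing: 20 µM single dose, 1% DMSO | Incubation: Cells overnight before dosing, compound overnight, 37 °C, 5% CO2 | Evaluation: GFP/RFP fluorescence ratio | Control set: DMSO-only wells and HT1080 RFP-L50D-GFP cell wells as references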
SKN-1 inh – suppressors of acrylamide-induced Pgst-4::GFP reporter in worms, primary screen, SKN-1 inhibitor project, whole organism, uHTS, GFP/RFP fluorescence ratio, strain VP596; C. elegans VP596 Pgst-4::GFP/RFP ratio, 24 h; inhibition, % at 21.8 µM; actives 0.49% (n = 360,000); AID 624304, 2012;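 active means interference check ratio from 0.5 to 1.5 plus GFP to RFP signal ratio inhibition reaching or exceeding a fixed threshold, cut at about 30% in these data, passing the limit was not always enough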
Arr AP2 block – inhibitors of beta-arrestin/AP2 binding, primary screen, biochemical, GPCR trafficking, flow cytometry. beta-arrestin 1 C-terminal peptide binding to AP2 beta2-adaptin appendage (human). FITC-arrestin peptide / GST-AP2 beads; AP2 beta2 appendage carries R879A mutation. inhibition, % at 10 µM. actives 0.31% (n = 340,000). AID 504490, 2011;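 active means inhibition above a set limit, near 3 SD of compounds lacking own fluorescence, cut at about 54% in these data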;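 further: plate controls were DMSO wells for no effect and 5 µM unlabelled arrestin peptide for full effect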
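Assay system: GST-AP2 R879A bound to glutathione beads, E. coli-expressed; Medium: PBS with 0.05% Tween 20 and 0.1% BSA; Also added: fluorescein-tagged arrestin peptide at 50 nM final; Timing: 12 min plus 1 h, RT; Measured by: flow cytometry, FL1 (488/535 nm); Evaluation: percent drop in bead-associated FITC signal.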
TbMetRS confirm – T. brucei MetRS inhibitors, confirmation, biochemical, luminescence; shares compounds with TbMetRS inhib; T. brucei MetRS enzyme, luminescence (ATP depletion); inhibition, % at 11.9 µM; actives 93% (n = 1,400); AID 624412, 2012; in the data active means inhibition above about 7%
Jurkat tox – Jurkat T cell cytotoxicity, cytotoxicity control for T. brucei MetRS inhibitor project, luminescence, high throughput; shares compounds with TbMetRS inhib; Jurkat cells viability, ATP luminescence; inhibition, % at 8.3 µM; actives 12% (n = 1,400); AID 624413, 2012; in the data active means inhibition above about 15%;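 further: 0% = vehicle and 100% = reference inhibitor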
TbMetRS FP orth – T. brucei MetRS inhibitors, orthogonal assay for T. brucei MetRS inhibitor project, biochemical, fluorescence polarization | shares compounds with TbMetRS inhib | purified T. brucei MetRS | inhibition, % at 11.9 µM | actives 44% (n = 1,400) | AID 651607, 2012; in the data active means inhibition above about 17%;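 further: 0% = vehicle wells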
An asterisk follows results filed as active; . = no result shown; ! = not active in a repeat.

SMILES	Rin1-Abl PPI inh	TbMetRS inhib	MT1-MMP act inh	SKN-1 inh	Arr AP2 block	TbMetRS confirm	Jurkat tox	TbMetRS FP orth
O=C(NCc1nc2ccccc2[nH]1)C1=C[C@H](c2coc3ccccc3c2=O)C[C@H](OCCCCO)O1	2	17*	-4	-8	-16	53*	-3	18*
CN(C(=O)C(C)(C)C)[C@H]1C[C@H]2c3[nH]c4ccccc4c3CCN2C(=O)[C@H]1CO	-2	1	-7	11	.	.	.	.
COc1ccc(C(O)c2ncc(-c3ccccc3Cl)[nH]2)cc1F (stereo not given)	-3	0	8	-3	.	.	.	.
COc1ccccc1CCC(=O)Nc1cccc(S(=O)(=O)N2CCCCCC2)c1	-2	5.7*	4	-6	5	28*	-4	14
COc1cccc(NC(=O)CSc2nc3ncc(Br)cc3[nH]2)c1	6	70*	0	5	23	85*	6	60*
COC(=O)c1ccc(NC(=O)CSc2nc3cccnc3n2C)cc1	1	0	3	2	5	.	.	.
COc1c(S(=O)(=O)N2CCCCC2)ccc2c(S(=O)(=O)N3CCCCC3)cccc12	2	-1	-2	-6	4	.	.	.
COc1ccc(OC(=O)COc2ccc(C)cc2)cc1	2	1	-2	4	10	.	.	.
O=C(CN1CCSC1=NCc1ccccc1)c1ccc(Cl)cc1	-2	19*	1	-5	17	43*	12	18*
CC(C)NC(=O)CN1CCN(C(c2ccnc3ccccc23)c2nnnn2-c2ccc3c(c2)OCCO3)CC1 (stereo not given)	.	-1	0	14	.	.	.	.
Cc1cc(C)n(-c2nnc(C)n2/N=C/c2cc(Br)ccc2OCc2ccccc2)n1	-3	6.4*	3	-6	8	1	-2	4
CN(CC(=O)Nc1ccc(Cl)cc1)C(=O)c1cccc(S(=O)(=O)N(C)C)c1	0	9.1*	6	12	-1	19*	5	6
O=c1[nH]c2cnn(-c3ccccc3)c2c(=O)n1O	1	0	-2	11	8	.	.	.
Cc1nn(C2CCS(=O)(=O)C2)c(C)c1CN(C)C(=O)c1ccccc1 (stereo not given)	0	0	1	6	-11	.	.	.
CCO[C@H]1OC(C(=O)NCc2nc3ccccc3[nH]2)=C[C@@H](C)[C@@H]1CCCO	4	2	3	-3	27	.	.	.
COc1cc(/C=C(\C#N)C(=O)Nc2ccccc2F)ccc1OCCN1CCOCC1	0	-1	-6	9	-4	.	.	.
Clc1ccc(/C(Cc2nc3ccccc3[nH]2)=N\Nc2ccccc2)cc1	-2	8.6*	-3	7	-3	32*	4	17*
CC(=O)c1ccc(NC(=O)Cn2cnc(S(=O)(=O)N3CCC(C)CC3)c2)cc1	-1	0	6	6	7	.	.	.
COc1cc(C2C(C#N)=C(N)Oc3cc(O)ccc32)cc2c1OCO2 (stereo not given)	2	14*	-15	-11	31	3	36*	4
COc1cccc(/C(O)=C/c2nc3ccc(C(=O)NCCc4cccc(C)c4)cc3[nH]c2=O)c1	-1	7.4*	-23	-16	11	6.6*	15*	3
O=C(C1=C[C@H](c2ccccc2)C[C@H](OCCCCO)O1)N1CCN(Cc2ccc3c(c2)OCO3)CC1	4	0	7	-6	8	.	.	.
O=C(CCCn1c(=S)[nH]c2cc3c(cc2c1=O)OCO3)N1CCN(c2ccc(Cl)cc2)CC1	2	8.3*	-2	21	-4	70*	2	35*
O=C(CNC(=O)c1cccc(OC(F)F)c1)Nc1ccc(Cl)cc1	1	51*	4	3	9	70*	2	32*
COc1ccc(/C=C(/C#N)c2cccnc2)cc1OC	-4	16*	3	0	6	21*	-5	15
c1cc(-c2ccc(N3CCOCC3)cc2)n2ccnc2c1	0	0	0	17	.	.	.	.
SMILES	Rin1-Abl PPI inh	TbMetRS inhib	MT1-MMP act inh	SKN-1 inh	Arr AP2 block	TbMetRS confirm	Jurkat tox	TbMetRS FP orth
NS(=O)(=O)c1ccc(CCNC(=O)CCCCCn2c(=S)[nH]c3ccc(Br)cc3c2=O)cc1	-3	17*	1	-5	32	22*	0	14
CC(Oc1ccc2c(-c3ccccc3)cc(=O)oc2c1)C(=O)NC(Cc1c[nH]c2ccc(O)cc12)C(=O)O (stereo not given)	-1	7.4*	-4	3	-4	17*	-4	7
O=C(Nc1cccc(C(=O)N2CCOCC2)c1)C1CCCCC1	.	-1	10	1	.	.	.	.
C[C@H](CO)N1C[C@H](C)[C@@H](CN(C)S(=O)(=O)c2ccccc2)Oc2c(NC(=O)Nc3ccccc3)cccc2C1=O	0	16*	-4	33	1	35*	-3	10
COc1cccc(NC(=O)CN(C)CC(=O)Nc2ccc(Br)cc2)c1	1	11*	-2	3	-1	20*	3	23*
CCCCCCCCNc1ncnc2ccccc12	3	11*	2	51*	3	25*	46*	8
Cc1cc(NC(=O)CCC(=O)N(C2CC2)C(C(=O)NC(C)(C)C)c2ccccc2Cl)no1 (stereo not given)	3	0	-2	11	-4	.	.	.
O=C(O)CC(C(=O)O)C(=Cc1ccccc1)c1ccccc1 (stereo not given)	4	0	7	1	.	.	.	.
CCOC(=O)N1CCN(C(=O)C[C@@H]2C[C@@]3(C(=O)OCC)CCCC=C3N(Cc3ccco3)C2=O)CC1	.	-2	2	0	.	.	.	.
COC(=O)[C@@]12C[C@@H](CC(=O)N3CCCC3)C(=O)N(CCc3ccc(OC)c(OC)c3)C1=CCC(C)(C)C2	.	0	5	2	.	.	.	.
